TRAIL sens C8: caspase-8 TRAIL sensitization; NB7+C8 cells + TRAIL, ATPlite viability luminescence; AID 624354; inhibition (viability loss, TRAIL sensitization), % at 10 µM; 360,000 compounds, 1% hits;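 active = compounds causing at least 50% loss of cell viability in the single-dose screen, relative to plate controls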
FLuc stim CS: affects firefly luciferase, flagging false hits in luciferase stimulation screens | P08659 | ATPlite luciferase biochemical, luminescence, 10 min; 0 = ATP-free wells, 1 = DMSO control | activation factor at 10 µM | 200,000 tested, under 10 active;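 active = luciferase activation factor, scaled between plate controls, of at least 2 with compound at 10 µM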
Target sequence (P08659 whole entry, looked up): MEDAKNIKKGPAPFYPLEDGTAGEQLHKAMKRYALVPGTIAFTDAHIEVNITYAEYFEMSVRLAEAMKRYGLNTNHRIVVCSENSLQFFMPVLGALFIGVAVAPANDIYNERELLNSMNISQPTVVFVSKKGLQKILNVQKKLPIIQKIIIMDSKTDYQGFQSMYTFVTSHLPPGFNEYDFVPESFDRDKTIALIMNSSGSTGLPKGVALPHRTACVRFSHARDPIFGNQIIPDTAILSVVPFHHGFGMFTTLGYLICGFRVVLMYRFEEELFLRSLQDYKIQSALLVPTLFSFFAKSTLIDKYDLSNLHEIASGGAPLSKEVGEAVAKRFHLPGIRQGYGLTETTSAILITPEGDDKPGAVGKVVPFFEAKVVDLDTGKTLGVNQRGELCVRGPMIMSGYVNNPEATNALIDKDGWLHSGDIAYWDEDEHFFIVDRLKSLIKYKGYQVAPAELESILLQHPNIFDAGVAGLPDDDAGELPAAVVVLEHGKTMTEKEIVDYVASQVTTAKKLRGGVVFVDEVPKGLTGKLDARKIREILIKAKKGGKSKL
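test system = cell-free luciferase reagent | medium = PBS as buffer for the ATP substrate | dosing = test compounds dosed from 2 mM stocks in 100% DMSO | incubation = 10 min at ambient temperature | detection = luminescence measurement of luciferase light output | benchmarks = low control with PBS replacing ATP, high control enzyme plus ATP without compound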
FLuc inhib CS: inhibits firefly luciferase, flagging false hits in luciferase inhibition screens; P08659; inhibition, % at 10 µM; ATPLite firefly luciferase biochemical luminescence, 10 min; 200,000 compounds, 1.5% hits;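 active = inhibition above about 50% when tested at 10 µM, limit read from the data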
PPC-1+TRAIL kill: kills PPC-1 cancer cells in the presence of TRAIL; AID 1443; PPC-1 cells + TRAIL, ATPLite viability luminescence; cell killing (% activity), % at 4 µM or 5 µM; 220,000 compounds, 0.41% hits;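 active = cell killing above 50% in the first pass at 4 µM, then a duplicate retest at 5 µM averaging 50% or more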;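 note: plate controls were cells with TRAIL plus DMSO for no effect and medium-only wells lacking cells for full effect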
PPC-1 tox: kills PPC-1 cells; shares compounds with PPC-1+TRAIL kill; 1,200 compounds, 50% hits; PPC-1 viability, ATPlite luminescence, overnight; cytotoxicity, % at 5 µM; AID 1447;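 active = reconfirmed compounds whose average cytotoxicity reaches 50% or more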;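 note: 0% = DMSO-treated cells and 100% = wells holding medium but no cells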
Starred values were filed as active, the others as inactive; nt = not tested or not shown. This is a sample that favours compounds with a hit; in the whole collection about 1.5% have one here.

SMILES	TRAIL sens C8	FLuc stim CS	FLuc inhib CS	PPC-1+TRAIL kill	PPC-1 tox
Cc1ccc2nc(NC(=O)c3ccc(Cl)s3)sc2c1	42	0.6	35	9	10
O=C(Nc1ccc(N2CCCCC2)cc1)c1ccccn1	93*	0	97*	97*	96*
CCn1c2ccccc2c2cc(NC(=O)N3CCOCC3)ccc21	-14	1	4	10	4
Cc1cc(C)cc(OCC(=O)NC2=NCCS2)c1	3	1.1	-9	-3	0
C/C(=N\Nc1nc2ccccc2[nH]1)c1ccc(N2CCOCC2)cc1	73*	0.1	94*	71*	71*
S=C(Nc1ccc2c(c1)OCO2)N1CCN(Cc2ccco2)CC1	60*	0.1	92*	53*	56*
Cc1csc(NC(=O)c2cccc(Cn3nc(C)c(Br)c3C)c2)n1	-13	1.2	-20	-14	-2
COc1ccccc1C(=O)NCC(=O)N/N=C/c1cc(Br)ccc1OC(=O)/C=C\c1ccco1	44	1.1	-5	19	nt
CCCC(C)NC(=O)c1nc(-c2ccccc2)n(-c2ccccc2)n1 (stereo unspecified)	17	1.1	-11	-8	4
COc1ccc(C)cc1S(=O)(=O)N1CCC(C(=O)NCCC2=CCCCC2)CC1	2	1	-4	-4	nt
CC(C)(C)c1ccc(CC(=O)N2CCC2(C)C(=O)NCc2cccc3ccccc23)cc1 (stereo unspecified)	25	nt	nt	nt	nt
CCN(CC(=O)NCc1ccc(F)cc1)C(=O)C1CCN(C(=O)Nc2ccccc2)CC1	-8	1	1	7	7
O=C(CCS(=O)(=O)c1ccccc1)Nc1ccc(-c2nc3ccccc3s2)cc1	65*	1	0	54*	49
Cc1ccc(-c2cc(C(=O)N3CCCC3)no2)cc1	68*	0.2	85*	66*	68*
O=C1C=C(Nc2ccccc2)C(=O)c2ccccc21	47	0.6	44	36	33
COc1cc(/C=C/C(=O)O)cc(S(=O)(=O)Nc2ccc3c(c2)CCC3)c1OC	-14	nt	nt	nt	nt
CCc1cc2c(=O)[nH]c(N3CCCC3)nc2s1	-10	1	3	12	nt
CCOC(=O)Cc1csc(NC(=O)/C=C/c2ccc(OC)cc2)n1	72*	0.2	76*	56*	56*
Cc1ccc(C(=O)/C=C/Nc2cccc(O)c2)cc1	83*	0	96*	88*	88*
CCCC1=NN(c2ccc([N+](=O)[O-])cc2)C(=O)/C1=C/N(C)C	-1	1	-3	20	nt
Cn1c(Cl)nc2ccccc21	-4	1.1	-5	6	nt
CCC(NC(=O)c1ccccc1NC(=O)c1ccc(C)cc1)C(=O)O (stereo unspecified)	-1	0.7	28	16	7
CCN1C(=O)/C(=C\c2ccncc2)SC1=S	6	nt	nt	-2	nt
CC1CCCN(c2ccc3nc4ccccc4c(=O)n3n2)C1 (stereo unspecified)	78*	0.1	94*	83*	83*
COc1cccc(N=c2oc3ccc(OC)cc3cc2-c2nc3ccccc3[nH]2)c1	63*	0.9	13	9	26
SMILES	TRAIL sens C8	FLuc stim CS	FLuc inhib CS	PPC-1+TRAIL kill	PPC-1 tox
O=C(Nc1ccc2c(c1)OCCO2)c1ccccc1F	48	0.2	76*	28	33
CCN1C(=O)CC(Sc2ccccc2N)C1=O (stereo unspecified)	2	1	-2	12	8
CCOC(=O)c1sc(-c2ccc(OC)cc2)cc1N	6	0.7	33	17	9
CN=c1sc(C(=O)Nc2ccccc2)c(C)n1C	2	1	-2	-2	nt
O=c1oc2ccccc2cc1-c1nc2ccccc2o1	13	0.6	36	35	nt
CC1CC(=Cc2ccc([N+](=O)[O-])cc2)C(=O)O1 (stereo unspecified)	2	nt	nt	nt	nt
O=c1[nH]c2ccccc2nc1C(Cl)c1ccccc1 (stereo unspecified)	nt	1.1	-7	1	4
CCOc1cc(C(=O)NCCCNC(=O)c2cc(OCC)c(OCC)c(OCC)c2)cc(OCC)c1OCC	13	nt	nt	nt	nt
Cc1cc2nc(-c3ccc(SCC(=O)N4CCN(C(=O)c5ccco5)CC4)nc3)[nH]c2cc1C	74*	0.2	81*	65*	63*
Brc1ccc(OCc2nc3ccccc3[nH]2)cc1	18	nt	nt	nt	nt
Cc1ccc(S(=O)(=O)NC2CCCC(C(=O)O)C2)cc1 (stereo unspecified)	-13	1.1	-8	11	13
O=C(COC(=O)c1ccc(Br)cc1)NCCc1ccccc1	29	1.1	-9	16	nt
O=C(/C=C/Nc1cccc(O)c1)c1ccccc1	67*	0.1	95*	74*	72*
Cc1nn(-c2nc3ccccc3[nH]2)c(=O)c2ccccc12	96*	0	97*	97*	97*
